According to ChEMBL document CHEMBL5058577, “EUbOPEN Chemogenomics Library 2 (Multiplex)” (2022):

System: HEK-293T
Test: Multiplex assay against HEK293T
Type: toxicity, cell-based
Details: human
In short: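 Cells were classed with CellPathfinder machine-learning gating, first as Hoechst high-intensity objects or normal cells, then (normal cells) as healthy, pyknosed or fragmented nuclei, and finally (pyknosed cells) as mitotic or apoptotic. Staining of live cells at seeding used Hoechst33342, BioTracker Green Microtubule Cytoskeleton Dye, MitoTracker Red and Annexin V Alexa Fluor 680, with imaging on a CQ1 microscope at 37°C and 5% CO2 after compound addition. Tubulin, mitochondrial-mass and membrane-permeability phenotypes are per cents of healthy-nucleus cells.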

[1] = 12 h, 1 µM, compound concentration 1 uM, replicate 1
[2] = 12 h, 1 µM, compound concentration 1 uM, replicate 2
[3] = 12 h, 10 µM, compound concentration 10 uM, replicate 1
[4] = 12 h, 10 µM, compound concentration 10 uM, replicate 2
[5] = 24 h, 1 µM, compound concentration 1 uM, replicate 1
[6] = 24 h, 1 µM, compound concentration 1 uM, replicate 2
[7] = 24 h, 10 µM, compound concentration 10 uM, replicate 1
[8] = 24 h, 10 µM, compound concentration 10 uM, replicate 2
[9] = 48 h, 1 µM, compound concentration 1 uM, replicate 1
[10] = 48 h, 1 µM, compound concentration 1 uM, replicate 2
[11] = 48 h, 10 µM, compound concentration 10 uM, replicate 1
[12] = 48 h, 10 µM, compound concentration 10 uM, replicate 2

S=C(NCCCc1c[nH]cn1)NCCCN(Cc1ccc(Cl)c(Cl)c1)c1ccc(Br)cn1
Population Apoptotic (%) [1]: 39%
Population Fragmented Nuclei (%) [1]: 8%
Population Healthy Nuclei (%) [1]: 78%
Population Hoechst High Intensity Objects (%) [1]: 17%
Population Membrane Permeable-Phenotype (%) [1]: 0%
Population Mitochondria Different-Phenotype (%) [1]: 50%
Population Mitotic Cells (%) [1]: 60%
Population Normal (%) [1]: 82%
Population Pyknosed Nuclei (%) [1]: 13%
Population Tubulin-Different-Phenotype (%) [1]: 36%
Total Cell Count [1]: 378
Population Apoptotic (%) [2]: 53%
Population Fragmented Nuclei (%) [2]: 5%
Population Healthy Nuclei (%) [2]: 79%
Population Hoechst High Intensity Objects (%) [2]: 6%
Population Mitochondria Different-Phenotype (%) [2]: 58%
Population Mitotic Cells (%) [2]: 46%
Population Normal (%) [2]: 93%
Population Pyknosed Nuclei (%) [2]: 14%
Population Tubulin-Different-Phenotype (%) [2]: 35%
Total Cell Count [2]: 294
Population Apoptotic (%) [3]: 90%
Population Fragmented Nuclei (%) [3]: 4%
Population Healthy Nuclei (%) [3]: 57%
Population Hoechst High Intensity Objects (%) [3]: 33%
Population Membrane Permeable-Phenotype (%) [3]: 0%
Population Mitochondria Different-Phenotype (%) [3]: 77%
Population Mitotic Cells (%) [3]: 9%
Population Normal (%) [3]: 66%
Population Pyknosed Nuclei (%) [3]: 38%
Population Tubulin-Different-Phenotype (%) [3]: 78%
Total Cell Count [3]: 242
Population Apoptotic (%) [4]: 77%
Population Fragmented Nuclei (%) [4]: 8%
Population Healthy Nuclei (%) [4]: 71%
Population Hoechst High Intensity Objects (%) [4]: 19%
Population Mitochondria Different-Phenotype (%) [4]: 84%
Population Mitotic Cells (%) [4]: 22%
Population Normal (%) [4]: 80%
Population Pyknosed Nuclei (%) [4]: 19%
Total Cell Count [4]: 229
Population Apoptotic (%) [5]: 39%
Population Fragmented Nuclei (%) [5]: 10%
Population Healthy Nuclei (%) [5]: 73%
Population Hoechst High Intensity Objects (%) [5]: 22%
Population Membrane Permeable-Phenotype (%) [5]: 0%
Population Mitochondria Different-Phenotype (%) [5]: 45%
Population Mitotic Cells (%) [5]: 60%
Population Normal (%) [5]: 77%
Population Pyknosed Nuclei (%) [5]: 16%
Population Tubulin-Different-Phenotype (%) [5]: 32%
Total Cell Count [5]: 326
Population Apoptotic (%) [6]: 41%
Population Fragmented Nuclei (%) [6]: 9%
Population Healthy Nuclei (%) [6]: 81%
Population Hoechst High Intensity Objects (%) [6]: 13%
Population Mitochondria Different-Phenotype (%) [6]: 48%
Population Mitotic Cells (%) [6]: 58%
Population Normal (%) [6]: 86%
Population Pyknosed Nuclei (%) [6]: 9%
Total Cell Count [6]: 301
Population Apoptotic (%) [7]: 85%
Population Fragmented Nuclei (%) [7]: 11%
Population Healthy Nuclei (%) [7]: 49%
Population Hoechst High Intensity Objects (%) [7]: 48%
Population Membrane Permeable-Phenotype (%) [7]: 1%
Population Mitochondria Different-Phenotype (%) [7]: 75%
Population Mitotic Cells (%) [7]: 14%
Population Normal (%) [7]: 51%
Population Pyknosed Nuclei (%) [7]: 39%
Population Tubulin-Different-Phenotype (%) [7]: 78%
Total Cell Count [7]: 237
Population Apoptotic (%) [8]: 82%
Population Fragmented Nuclei (%) [8]: 16%
Population Healthy Nuclei (%) [8]: 59%
Population Hoechst High Intensity Objects (%) [8]: 39%
Population Membrane Permeable-Phenotype (%) [8]: 0%
Population Mitochondria Different-Phenotype (%) [8]: 82%
Population Mitotic Cells (%) [8]: 17%
Population Normal (%) [8]: 61%
Population Pyknosed Nuclei (%) [8]: 23%
Total Cell Count [8]: 200
Population Apoptotic (%) [9]: 47%
Population Fragmented Nuclei (%) [9]: 14%
Population Healthy Nuclei (%) [9]: 65%
Population Hoechst High Intensity Objects (%) [9]: 36%
Population Membrane Permeable-Phenotype (%) [9]: 3%
Population Mitochondria Different-Phenotype (%) [9]: 38%
Population Mitotic Cells (%) [9]: 52%
Population Normal (%) [9]: 63%
Population Pyknosed Nuclei (%) [9]: 19%
Population Tubulin-Different-Phenotype (%) [9]: 29%
Total Cell Count [9]: 307
Population Apoptotic (%) [10]: 36%
Population Fragmented Nuclei (%) [10]: 17%
Population Healthy Nuclei (%) [10]: 73%
Population Hoechst High Intensity Objects (%) [10]: 27%
Population Membrane Permeable-Phenotype (%) [10]: 0%
Population Mitochondria Different-Phenotype (%) [10]: 32%
Population Mitotic Cells (%) [10]: 63%
Population Normal (%) [10]: 72%
Population Pyknosed Nuclei (%) [10]: 9%
Population Tubulin-Different-Phenotype (%) [10]: 19%
Total Cell Count [10]: 277
Population Apoptotic (%) [11]: 84%
Population Fragmented Nuclei (%) [11]: 23%
Population Healthy Nuclei (%) [11]: 23%
Population Hoechst High Intensity Objects (%) [11]: 75%
Population Membrane Permeable-Phenotype (%) [11]: 0%
Population Mitochondria Different-Phenotype (%) [11]: 86%
Population Mitotic Cells (%) [11]: 15%
Population Normal (%) [11]: 24%
Population Pyknosed Nuclei (%) [11]: 52%
Population Tubulin-Different-Phenotype (%) [11]: 53%
Total Cell Count [11]: 256
Population Apoptotic (%) [12]: 75%
Population Fragmented Nuclei (%) [12]: 21%
Population Hoechst High Intensity Objects (%) [12]: 67%
Population Mitochondria Different-Phenotype (%) [12]: 80%
Population Mitotic Cells (%) [12]: 25%
Population Normal (%) [12]: 32%
Population Pyknosed Nuclei (%) [12]: 55%
Population Tubulin-Different-Phenotype (%) [12]: 40%
Total Cell Count [12]: 203

CC(C)(O)C(=O)N1CCN(c2ccc(C(F)(F)F)c(C3=C(c4c[nH]c5ccccc45)C(=O)NC3=O)c2)CC1
Population Apoptotic (%) [1]: 33%
Population Fragmented Nuclei (%) [1]: 4%
Population Healthy Nuclei (%) [1]: 78%
Population Hoechst High Intensity Objects (%) [1]: 8%
Population Membrane Permeable-Phenotype (%) [1]: 0%
Population Mitochondria Different-Phenotype (%) [1]: 43%
Population Mitotic Cells (%) [1]: 66%
Population Normal (%) [1]: 91%
Population Pyknosed Nuclei (%) [1]: 16%
Population Tubulin-Different-Phenotype (%) [1]: 28%
Total Cell Count [1]: 381
Population Apoptotic (%) [2]: 46%
Population Fragmented Nuclei (%) [2]: 5%
Population Healthy Nuclei (%) [2]: 76%
Population Hoechst High Intensity Objects (%) [2]: 7%
Population Mitochondria Different-Phenotype (%) [2]: 58%
Population Mitotic Cells (%) [2]: 53%
Population Normal (%) [2]: 92%
Population Pyknosed Nuclei (%) [2]: 17%
Population Tubulin-Different-Phenotype (%) [2]: 30%
Total Cell Count [2]: 293
Population Apoptotic (%) [3]: 51%
Population Fragmented Nuclei (%) [3]: 4%
Population Healthy Nuclei (%) [3]: 74%
Population Hoechst High Intensity Objects (%) [3]: 10%
Population Membrane Permeable-Phenotype (%) [3]: 0%
Population Mitochondria Different-Phenotype (%) [3]: 61%
Population Mitotic Cells (%) [3]: 48%
Population Normal (%) [3]: 89%
Population Pyknosed Nuclei (%) [3]: 20%
Population Tubulin-Different-Phenotype (%) [3]: 62%
Total Cell Count [3]: 338
Population Apoptotic (%) [4]: 72%
Population Fragmented Nuclei (%) [4]: 3%
Population Healthy Nuclei (%) [4]: 75%
Population Hoechst High Intensity Objects (%) [4]: 7%
Population Mitochondria Different-Phenotype (%) [4]: 90%
Population Mitotic Cells (%) [4]: 27%
Population Normal (%) [4]: 92%
Population Pyknosed Nuclei (%) [4]: 21%
Population Tubulin-Different-Phenotype (%) [4]: 63%
Total Cell Count [4]: 203
Population Apoptotic (%) [5]: 33%
Population Fragmented Nuclei (%) [5]: 8%
Population Healthy Nuclei (%) [5]: 74%
Population Hoechst High Intensity Objects (%) [5]: 5%
Population Membrane Permeable-Phenotype (%) [5]: 0%
Population Mitochondria Different-Phenotype (%) [5]: 32%
Population Mitotic Cells (%) [5]: 66%
Population Normal (%) [5]: 94%
Population Pyknosed Nuclei (%) [5]: 17%
Population Tubulin-Different-Phenotype (%) [5]: 19%
Total Cell Count [5]: 469
Population Apoptotic (%) [6]: 29%
Population Fragmented Nuclei (%) [6]: 5%
Population Healthy Nuclei (%) [6]: 79%
Population Mitochondria Different-Phenotype (%) [6]: 48%
Population Mitotic Cells (%) [6]: 70%
Population Pyknosed Nuclei (%) [6]: 14%
Total Cell Count [6]: 335
Population Apoptotic (%) [7]: 45%
Population Fragmented Nuclei (%) [7]: 6%
Population Healthy Nuclei (%) [7]: 71%
Population Hoechst High Intensity Objects (%) [7]: 4%
Population Membrane Permeable-Phenotype (%) [7]: 1%
Population Mitochondria Different-Phenotype (%) [7]: 48%
Population Mitotic Cells (%) [7]: 54%
Population Normal (%) [7]: 95%
Population Pyknosed Nuclei (%) [7]: 22%
Population Tubulin-Different-Phenotype (%) [7]: 43%
Total Cell Count [7]: 387
Population Apoptotic (%) [8]: 66%
Population Fragmented Nuclei (%) [8]: 2%
Population Hoechst High Intensity Objects (%) [8]: 7%
Population Membrane Permeable-Phenotype (%) [8]: 0%
Population Mitochondria Different-Phenotype (%) [8]: 84%
Population Mitotic Cells (%) [8]: 34%
Population Normal (%) [8]: 92%
Population Pyknosed Nuclei (%) [8]: 25%
Population Tubulin-Different-Phenotype (%) [8]: 60%
Total Cell Count [8]: 212
Population Apoptotic (%) [9]: 25%
Population Fragmented Nuclei (%) [9]: 9%
Population Healthy Nuclei (%) [9]: 79%
Population Hoechst High Intensity Objects (%) [9]: 2%
Population Membrane Permeable-Phenotype (%) [9]: 0%
Population Mitochondria Different-Phenotype (%) [9]: 21%
Population Mitotic Cells (%) [9]: 74%
Population Normal (%) [9]: 97%
Population Pyknosed Nuclei (%) [9]: 10%
Population Tubulin-Different-Phenotype (%) [9]: 14%
Total Cell Count [9]: 780
Population Apoptotic (%) [10]: 27%
Population Fragmented Nuclei (%) [10]: 10%
Population Hoechst High Intensity Objects (%) [10]: 5%
Population Mitochondria Different-Phenotype (%) [10]: 29%
Population Mitotic Cells (%) [10]: 72%
Population Normal (%) [10]: 94%
Population Tubulin-Different-Phenotype (%) [10]: 15%
Total Cell Count [10]: 571
Population Apoptotic (%) [11]: 54%
Population Fragmented Nuclei (%) [11]: 8%
Population Healthy Nuclei (%) [11]: 71%
Population Hoechst High Intensity Objects (%) [11]: 8%
Population Membrane Permeable-Phenotype (%) [11]: 0%
Population Mitochondria Different-Phenotype (%) [11]: 53%
Population Mitotic Cells (%) [11]: 45%
Population Normal (%) [11]: 91%
Population Pyknosed Nuclei (%) [11]: 19%
Population Tubulin-Different-Phenotype (%) [11]: 25%
Total Cell Count [11]: 467
Population Apoptotic (%) [12]: 78%
Population Fragmented Nuclei (%) [12]: 9%
Population Mitochondria Different-Phenotype (%) [12]: 71%
Population Mitotic Cells (%) [12]: 21%
Population Tubulin-Different-Phenotype (%) [12]: 40%
Total Cell Count [12]: 227
